Measurements of several laboratories.
Protocols differ between the studies behind these lines.
Target: Serine/threonine-protein kinase Nek9 (NEK9, Homo sapiens, UniProt Q8TD19)
Residues used in one study (Q8TD19 1-979): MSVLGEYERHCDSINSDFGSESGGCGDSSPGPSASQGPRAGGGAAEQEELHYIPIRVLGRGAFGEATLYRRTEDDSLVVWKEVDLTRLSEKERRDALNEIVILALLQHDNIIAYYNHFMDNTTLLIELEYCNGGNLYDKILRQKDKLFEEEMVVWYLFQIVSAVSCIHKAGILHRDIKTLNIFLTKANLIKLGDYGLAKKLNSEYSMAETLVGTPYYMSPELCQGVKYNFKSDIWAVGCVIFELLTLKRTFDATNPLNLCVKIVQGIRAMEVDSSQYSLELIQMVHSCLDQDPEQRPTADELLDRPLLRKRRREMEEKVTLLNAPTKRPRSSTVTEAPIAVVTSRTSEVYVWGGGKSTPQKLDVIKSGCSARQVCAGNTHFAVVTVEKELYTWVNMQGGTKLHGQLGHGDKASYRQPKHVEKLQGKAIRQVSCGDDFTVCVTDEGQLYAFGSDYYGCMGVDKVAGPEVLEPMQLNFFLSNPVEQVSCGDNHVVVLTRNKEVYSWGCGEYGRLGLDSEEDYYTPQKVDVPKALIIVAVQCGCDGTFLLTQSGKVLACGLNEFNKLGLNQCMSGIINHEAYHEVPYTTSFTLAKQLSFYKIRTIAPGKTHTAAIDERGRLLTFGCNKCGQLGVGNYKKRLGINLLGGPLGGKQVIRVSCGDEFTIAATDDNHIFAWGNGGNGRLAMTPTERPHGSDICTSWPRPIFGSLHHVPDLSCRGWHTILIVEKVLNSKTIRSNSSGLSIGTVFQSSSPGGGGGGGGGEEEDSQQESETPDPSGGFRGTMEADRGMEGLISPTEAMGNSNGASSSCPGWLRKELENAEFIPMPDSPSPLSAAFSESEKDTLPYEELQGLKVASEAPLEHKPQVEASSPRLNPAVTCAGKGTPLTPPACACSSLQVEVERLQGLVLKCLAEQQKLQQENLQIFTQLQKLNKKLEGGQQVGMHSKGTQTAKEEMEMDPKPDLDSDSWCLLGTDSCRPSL

For COc1ncc2cc3ccccc3nc2c1C#N, the remaining binding was 95% (cell-free assay; competition with immobilised ligand; 5 µM).
With CN(CCCC(F)(F)F)c1nccc(-c2cnn3ncccc23)n1 the remaining binding was 100% (binding; 1 µM).
Cc1nc(Cc2cccc(C(F)(F)F)c2)sc1-c1ccc(C(N)=O)nc1 gave a remaining binding of 100% (cell-free assay; competition with immobilised ligand; 1 µM).
Nc1ncc2c(n1)-c1c([nH]c3ccc(C#CC4CC4)cc13)CCCC2 gave a remaining binding of 91% (binding; competition with immobilised ligand; 1 µM).
C[C@H]1CCN(c2nccc(-c3cnn4ncccc34)n2)C1 gave a remaining binding of 100% (binding; 1 µM).
Cc1c(C(=O)O)cc(-c2ccc(C3CCNCC3)cc2)c2ccc(-c3ccc(C(F)(F)F)cc3)cc12 has a remaining binding of 100% (binding; competition with immobilised ligand; 1 µM).
The remaining binding of c1cnn2ncc(-c3ccnc(N4CCC45COC5)n3)c2c1 is reported as 82% (binding; 1 µM).
For O=C(c1ccc(Nc2nccc(-c3cc4ccccc4s3)n2)cc1)N1CCC(N2CCCC2)CC1, the remaining binding was 100% (binding; competition with immobilised ligand; 1 µM).
Cc1cc(-n2nc(Cc3cc(F)cc(C(F)(F)F)c3)nc2C)ccc1C(N)=O has a remaining binding of 100% (cell-free assay; competition with immobilised ligand; 1 µM).
The remaining binding of Cc1cnc(Nc2ccc(C(=O)N3CCC(N4CCCC4)CC3)cc2)nc1-c1cc2ccccc2s1 is reported as 14% (binding; competition with immobilised ligand; 1 µM).
O=C1NC(c2ccccn2)Sc2ccccc21 (stereo not shown) gave a remaining binding of 75% (cell-free assay; competition with immobilised ligand; 1 µM).
The remaining binding of CNC(=O)[C@@H]1CC[C@@H](n2c(-c3ccc4cnccc4c3)nc3ccc(C(=O)NCc4cccc(C(N)=O)c4)cc32)C1 is reported as 100% (binding; competition with immobilised ligand; 1 µM).
For c1cncc(-c2cccc(Nc3nccc(NC4CCCCC4)n3)c2)c1, the remaining binding was 95% (binding; competition with immobilised ligand; 10 µM).
The remaining binding of Cc1cc(NC(=O)c2cccc(S(F)(F)(F)(F)F)c2)cc(-n2ccn3nc(-c4cccnc4)cc23)c1 is reported as 100% (cell-free assay; competition with immobilised ligand; 1 µM).
F[C@@H]1CCN(c2nccc(-c3cnn4ncccc34)n2)C1 has a remaining binding of 100% (binding; 1 µM).
The remaining binding of C[C@@H](c1ccc(-n2cnc3c(N)ncnc32)cc1)N1CCc2nn(C)c(Cc3ccccc3)c2C1=O is reported as 94% (binding; competition with immobilised ligand; 0.1 µM).
For CN(c1nccc(-c2cnn3ncccc23)n1)C1CC1, the remaining binding was 100% (binding; 1 µM).
With COc1cnc(Nc2cccc(S(N)(=O)=O)c2)nc1N1CCN(c2ccccc2)C(=O)C1 the remaining binding was 99% (binding; competition with immobilised ligand; 1 µM).
With O=C(Nc1c[nH]nc1C(=O)NC1CCNCC1)c1cc(F)cc(F)c1 the remaining binding was 100% (binding; competition with immobilised ligand; 1 µM).
With CN(C)C(=O)Cn1cc(-c2nc([C@@](C)(c3ccc(-c4cnc(N)nc4)cc3)C3CC3)no2)cn1 the remaining binding was 95% (cell-free assay; competition with immobilised ligand; 1 µM).
For CC1CCCN1c1nccc(-c2cnn3ncccc23)n1 (stereo not shown), the remaining binding was 100% (binding; 1 µM).
The remaining binding of O=C(NCCCN1CCOCC1)c1ccc(Nc2nccc(-c3cc4ccccc4s3)n2)cc1 is reported as 73% (binding; competition with immobilised ligand; 1 µM).
